pIC50: −log10 of the molar value. Calls of active or inactive are those of the source. The calls are words filed in the database; no cut-off is given here.
Assays:
[1] = test system: Mus musculus; assay: Toxicity in nude mouse ectopically xenografted with human HepG2 cells assessed as liver weight at 25 mg/kg, ip administered once in 2 days measured after 30 days (reference value: 0.069 to 0.434 g); type: organism-based; details: in vivo, 720 h
[2] = test system: Mus musculus; assay: Toxicity in nude mouse ectopically xenografted with human HepG2 cells assessed as spleen weight index at 25 mg/kg, ip administered once in 2 days measured after 30 days (reference value: 0.002 to 0.0106); type: organism-based; details: in vivo, 720 h
[3] = test system: HepG2; assay: Antitumor activity against human HepG2 cells ectopically xenografted in nude mouse assessed as tumor growth inhibition at 25 mg/kg, ip administered once in 2 days measured after 30 days relative to control; type: functional; details: read-out: TGI
[4] = test system: Mus musculus; assay: Toxicity in nude mouse ectopically xenografted with human HepG2 cells assessed as liver weight index at 25 mg/kg, ip administered once in 2 days measured after 30 days (reference value: 0.0009 to 0.0187); type: organism-based; details: in vivo, 720 h
[5] = test system: Mus musculus; assay: Toxicity in nude mouse ectopically xenografted with human HepG2 cells assessed as body weight loss at 25 mg/kg, ip administered once in 2 days measured after 10 days relative to control; type: organism-based; details: in vivo, 240 h
[6] = test system: Mus musculus; assay: Toxicity in nude mouse ectopically xenografted with human HepG2 cells assessed as spleen weight at 25 mg/kg, ip administered once in 2 days measured after 30 days (reference value: 0.071 to 0.248 g); type: organism-based; details: in vivo, 720 h
[7] = test system: HepG2; assay: Antiproliferative activity against human HepG2 cells after 48 hrs by MTT assay; type: functional, cell-based; details: HepG2, 48 h
How it was run: (§1)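 Cells grown in DMEM with 10% FBS at 37 °C, 5% CO2; seeded at 6 × 10^3 cells/well, allowed to attach 12 h, then exposed to compound at final 50, 25, 10, 1 and 0.1 µM for 48 h. MTT (5 mg/mL) added for 4 h, formazan dissolved in DMSO, absorbance read at 490 nm; IC50 taken from the resulting curve.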

[8] = test system: MCF7; assay: Antiproliferative activity against human MCF7 cells after 48 hrs by MTT assay; type: functional, cell-based; details: MCF7, 48 h; how it was run: as §1
[9] = Antiproliferative activity against human QGY7701 cells after 48 hrs by MTT assay; type: cell-based; details: QGY7701, 48 h; how it was run: as §1
[10] = Selectivity index, ratio of IC50 for human QGY7701 cells to IC50 for human HepG2 cells; type: functional
How it was run: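 Ratio built from MTT IC50 values: QGY-7701 and HepG2 cells in DMEM/10% FBS, seeded at 6 × 10^3 cells/well, attached 12 h, treated 48 h at final 0.1–50 µM, MTT 4 h, DMSO solubilisation, absorbance at 490 nm.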

[11] = test system: HepG2; assay: Downregulation of survivin expression in human HepG2 cells after 24 hrs by Western blot method; type: functional, cell-based
How it was run: (§2)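 HepG2 cells in 6 cm dishes exposed to a range of concentrations (1–10 µM) for 24 h. Lysate protein measured by BCA, run on 12% SDS-PAGE and transferred to PVDF. Membrane blocked in 5% milk for 1 h, primary antibody overnight at 4 °C, bands imaged after antibody hybridisation.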

[12] = target: T1, DNA topoisomerase 1 (Homo sapiens) (UniProt P11387); assay: Inhibition of recombinant human topoisomerase-1-mediated relaxation of pBR322 DNA substrate after 30 mins agarose gel electrophoresis method
T1 sequence (whole entry): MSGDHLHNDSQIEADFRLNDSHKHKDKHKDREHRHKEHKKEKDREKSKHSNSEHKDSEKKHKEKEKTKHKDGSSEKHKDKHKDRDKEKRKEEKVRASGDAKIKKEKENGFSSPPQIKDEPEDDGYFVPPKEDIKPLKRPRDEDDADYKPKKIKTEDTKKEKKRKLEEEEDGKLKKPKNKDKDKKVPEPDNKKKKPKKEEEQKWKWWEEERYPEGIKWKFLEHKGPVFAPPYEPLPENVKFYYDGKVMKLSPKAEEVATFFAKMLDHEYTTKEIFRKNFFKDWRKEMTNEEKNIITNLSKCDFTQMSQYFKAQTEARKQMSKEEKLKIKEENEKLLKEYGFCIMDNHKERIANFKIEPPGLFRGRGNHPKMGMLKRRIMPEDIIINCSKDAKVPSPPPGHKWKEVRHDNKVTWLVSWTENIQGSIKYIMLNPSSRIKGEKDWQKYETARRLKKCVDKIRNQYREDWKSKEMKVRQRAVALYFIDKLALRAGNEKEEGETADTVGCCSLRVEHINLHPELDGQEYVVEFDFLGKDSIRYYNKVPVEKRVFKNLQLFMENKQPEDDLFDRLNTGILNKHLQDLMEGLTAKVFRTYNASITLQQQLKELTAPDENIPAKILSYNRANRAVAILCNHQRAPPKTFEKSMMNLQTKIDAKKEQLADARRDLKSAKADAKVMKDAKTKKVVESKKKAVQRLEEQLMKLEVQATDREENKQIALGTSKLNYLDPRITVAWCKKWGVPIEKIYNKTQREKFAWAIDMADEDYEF

[13] = species on record: Homo sapiens; assay: Inhibition of recombinant human topoisomerase-2-mediated decatenation at 50 uM using kinetoplast DNA as substrate after 30 mins agarose gel electrophoresis method relative to control
How it was run: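 Human Topo II decatenation run by a contract laboratory. Compound or 50% DMSO combined with reaction mix and diluted enzyme, incubated 35 ± 2 °C for 30 min, then stop buffer added. Products separated on 1% agarose, stained 10 min with 2.3 µg/ml ethidium bromide, destained 20 min, bands quantified densitometrically. Doxorubicin at 1 and 10 µM as positive controls, no-compound negative control; run in duplicate.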

[14] = test system: HepG2; assay: Downregulation of Bcl2 expression in human HepG2 cells at 10 uM after 24 hrs by Western blot method; type: functional, cell-based; how it was run: as §2
[15] = species on record: Bos taurus; assay: Binding affinity to calf thymus DNA at 40 uM after 5 mins by UV absorbance spectrophotometric method; details: in the assay text read “fluorescence spectroscopic method” for “UV absorbance spectrophotometric method”
How it was run: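 Fluorescence emission titration on a spectrofluorometer in 5 mM Tris, 50 mM NaCl, pH 7.2. Compound fixed at 40 µM final; ct DNA added at 0, 8, 16, 24, 32, 40, 60, 80 and 120 µM final. DNA concentration set by UV using ε260 = 6600 M-1 cm-1. Excitation 280 nm; 5 min incubation before reading.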

[16] = test system: HepG2; assay: Upregulation of cleaved caspase-7 expression in human HepG2 cells at 10 uM after 24 hrs by Western blot method; type: functional, cell-based; how it was run: as §2
[17] = test system: HepG2; assay: Upregulation of cleaved PARP expression in human HepG2 cells up to 10 uM after 24 hrs by Western blot method; type: functional, cell-based; how it was run: as §2
[18] = target: Baculoviral IAP repeat-containing protein 5 (Homo sapiens) (UniProt O15392); assay: Binding affinity to survivin (unknown origin) after 20 mins by spectrofluorimetric titration method
How it was run: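 Intrinsic fluorescence titration of purified survivin (0.3 µM) in 10 mM PBS, pH 7.4, at 37 °C. Compound added to final 0–1.6 µM; 20 min incubation before recording emission spectra with excitation at 280 nm. Spectra compared with and without survivin.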

Baculoviral IAP repeat-containing protein 5 (Homo sapiens), sequence (O15392 whole entry): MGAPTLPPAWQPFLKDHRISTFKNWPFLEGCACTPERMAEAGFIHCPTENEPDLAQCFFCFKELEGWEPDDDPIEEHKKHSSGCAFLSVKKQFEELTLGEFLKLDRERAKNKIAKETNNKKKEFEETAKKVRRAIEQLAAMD

Compound O=c1[nH]cc(F)c(=O)[nH]1 [FLUOROURACIL] has an Activity [1] of 0.062 to 0.419 g, an Activity index [2] of 0.005 to 0.0144 and an inhibition in vivo at 25 mg/kg [3] of 64%. The Activity index [4] was 0.0034 to 0.0231, the Activity [5] was 30% and the Activity [6] was 0.091 to 0.26 g.

CN(C)CCCNC(=O)c1ccc(NCc2ccccc2)c2c(=O)c3cccc([N+](=O)[O-])c3[nH]c12 showed a pIC50 [7] of 5.61, a pIC50 [8] of 5.53 and a pIC50 [9] of 5.40.

For COc1ccc(CNc2ccc(C(=O)NCCCN(C)C)c3[nH]c4c([N+](=O)[O-])cccc4c(=O)c23)cc1 [listing 1 of 2 here], the “Ratio IC50” value [10] was 11, the pIC50 [7] was 5.45 and the pIC50 [8] was 5.36. For the same compound, the pIC50 [9] was 4.39.

For COc1ccc(CNc2ccc(C(=O)NCCCN(C)C)c3[nH]c4c([N+](=O)[O-])cccc4c(=O)c23)cc1 [listing 2 of 2 here], the Activity [11] was “Dose-dependent effect”, the inhibition [12] was “inactive” and the inhibition [13] was 10.9%. For the same compound, the Activity [14] was “Active”, the Activity [15] was “inactive” and the Activity [16] was “Active”. The Activity [17] was “Active” and the Activity [18] was “Dose-dependent effect”.
